Reference: ChEMBL document CHEMBL5303300, “EUbOPEN Chemogenomics Library - Multiplex” (2023)
“And” between values parts separate entries of the source, which are not always exact repeats. Equal entries are not always repeated.

Columns and labels:
Assay type in all cases: toxicity, cell-based
[1] = test system: Fibroblast; assay: Multiplex assay against human fibroblast; conditions: number of replicates 2
Method in brief: (§1)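 At seeding, live cells were stained with Hoechst33342, BioTracker Green Microtubule Cytoskeleton Dye, MitoTracker Red and Annexin V Alexa Fluor 680. After compound addition they were imaged on a CQ1 microscope at 37°C and 5% CO2, and CellPathfinder machine-learning gating sorted them into Hoechst high-intensity objects or normal cells, with normal cells further split into healthy, pyknosed or fragmented nuclei and pyknosed cells into mitotic or apoptotic. Tubulin, mitochondrial-mass and membrane-permeability phenotypes are given as per cents of cells with healthy nuclei.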

[2] = test system: HEK-293T; assay: Multiplex assay against HEK293T; conditions: human, number of replicates 2; method in brief: as §1
[3] = test system: U2OS; assay: Multiplex assay against U2OS; conditions: human, number of replicates 2; method in brief: as §1
[4] = 12 h, 1 µM, compound concentration 1 uM
[5] = 12 h, 10 µM, compound concentration 10 uM
[6] = 24 h, 1 µM, compound concentration 1 uM
[7] = 24 h, 10 µM, compound concentration 10 uM
[8] = 48 h, 1 µM, compound concentration 1 uM
[9] = 48 h, 10 µM, compound concentration 10 uM

## Cn1cc(-c2ccc(-c3cncc(Cl)c3N3CCC4(CCNC4=O)CC3)cc2)cn1
[1]; [4]
  Population Apoptotic (%): 34% and 44%
  Population Fragmented Nuclei (%): 3% and 11%
  Population Healthy Nuclei (%): 66% and 70%
  Population Hoechst High Intensity Objects (%): 0%
  Population Membrane Permeable-Phenotype (%): 9% and 5%
  Population Mitochondria Different-Phenotype (%): 0% and 2%
  Population Mitotic Cells (%): 66% and 55%
  Population Normal (%): 100%
  Population Pyknosed Nuclei (%): 30% and 18%
  Population Tubulin-Different-Phenotype (%): 22% and 16%
  Total Cell Count: 162 and 230
[1]; [5]
  Population Apoptotic (%): 25% and 39%
  Population Fragmented Nuclei (%): 14% and 11%
  Population Healthy Nuclei (%): 67% and 71%
  Population Hoechst High Intensity Objects (%): 0%
  Population Membrane Permeable-Phenotype (%): 18% and 13%
  Population Mitochondria Different-Phenotype (%): 3% and 4%
  Population Mitotic Cells (%): 74% and 60%
  Population Normal (%): 100%
  Population Pyknosed Nuclei (%): 17% and 16%
  Population Tubulin-Different-Phenotype (%): 84% and 65%
  Total Cell Count: 196 and 203
[1]; [6]
  Population Apoptotic (%): 45% and 50%
  Population Fragmented Nuclei (%): 7% and 13%
  Population Healthy Nuclei (%): 38% and 57%
  Population Hoechst High Intensity Objects (%): 0%
  Population Membrane Permeable-Phenotype (%): 21% and 8%
  Population Mitochondria Different-Phenotype (%): 3% and 2%
  Population Mitotic Cells (%): 54% and 49%
  Population Normal (%): 99%
  Population Pyknosed Nuclei (%): 53% and 28%
  Population Tubulin-Different-Phenotype (%): 41% and 21%
  Total Cell Count: 157 and 229
[1]; [7]
  Population Apoptotic (%): 44% and 56%
  Population Fragmented Nuclei (%): 24% and 22%
  Population Healthy Nuclei (%): 62% and 64%
  Population Hoechst High Intensity Objects (%): 0%
  Population Membrane Permeable-Phenotype (%): 15% and 7%
  Population Mitochondria Different-Phenotype (%): 8% and 7%
  Population Mitotic Cells (%): 55% and 43%
  Population Normal (%): 99% and 100%
  Population Pyknosed Nuclei (%): 13% and 12%
  Population Tubulin-Different-Phenotype (%): 82% and 73%
  Total Cell Count: 204 and 232
[1]; [8]
  Population Apoptotic (%): 69% and 58%
  Population Fragmented Nuclei (%): 8% and 20%
  Population Healthy Nuclei (%): 50% and 57%
  Population Hoechst High Intensity Objects (%): 0% and 1%
  Population Mitochondria Different-Phenotype (%): 1% and 2%
  Population Mitotic Cells (%): 30% and 41%
  Population Normal (%): 99% and 98%
  Population Pyknosed Nuclei (%): 40% and 22%
  Population Tubulin-Different-Phenotype (%): 47% and 22%
  Total Cell Count: 154 and 211
[1]; [9]
  Population Apoptotic (%): 66% and 69%
  Population Fragmented Nuclei (%): 19% and 22%
  Population Healthy Nuclei (%): 67% and 66%
  Population Hoechst High Intensity Objects (%): 0%
  Population Membrane Permeable-Phenotype (%): 9% and 2%
  Population Mitochondria Different-Phenotype (%): 11%
  Population Mitotic Cells (%): 33% and 30%
  Population Normal (%): 99%
  Population Pyknosed Nuclei (%): 12% and 10%
  Population Tubulin-Different-Phenotype (%): 66% and 68%
  Total Cell Count: 210 and 211
[2]; [4]
  Population Apoptotic (%): 62% and 39%
  Population Fragmented Nuclei (%): 2% and 4%
  Population Healthy Nuclei (%): 90% and 84%
  Population Hoechst High Intensity Objects (%): 6% and 5%
  Population Membrane Permeable-Phenotype (%): 5% and 4%
  Population Mitochondria Different-Phenotype (%): 14% and 18%
  Population Mitotic Cells (%): 37% and 60%
  Population Normal (%): 93% and 94%
  Population Pyknosed Nuclei (%): 6% and 11%
  Population Tubulin-Different-Phenotype (%): 58% and 67%
  Total Cell Count: 574 and 615
[2]; [5]
  Population Apoptotic (%): 41% and 49%
  Population Fragmented Nuclei (%): 2% and 3%
  Population Healthy Nuclei (%): 87% and 86%
  Population Hoechst High Intensity Objects (%): 7%
  Population Membrane Permeable-Phenotype (%): 5% and 6%
  Population Mitochondria Different-Phenotype (%): 40% and 35%
  Population Mitotic Cells (%): 58% and 50%
  Population Normal (%): 92%
  Population Pyknosed Nuclei (%): 10%
  Population Tubulin-Different-Phenotype (%): 98% and 95%
  Total Cell Count: 600 and 554
[2]; [6]
  Population Apoptotic (%): 36% and 51%
  Population Fragmented Nuclei (%): 6% and 9%
  Population Healthy Nuclei (%): 86% and 85%
  Population Hoechst High Intensity Objects (%): 9% and 10%
  Population Membrane Permeable-Phenotype (%): 3%
  Population Mitochondria Different-Phenotype (%): 8% and 7%
  Population Mitotic Cells (%): 63% and 48%
  Population Normal (%): 90% and 89%
  Population Pyknosed Nuclei (%): 7% and 5%
  Population Tubulin-Different-Phenotype (%): 53%
  Total Cell Count: 822 and 828
[2]; [7]
  Population Apoptotic (%): 43% and 49%
  Population Fragmented Nuclei (%): 5%
  Population Healthy Nuclei (%): 85% and 84%
  Population Hoechst High Intensity Objects (%): 5% and 9%
  Population Membrane Permeable-Phenotype (%): 6% and 5%
  Population Mitochondria Different-Phenotype (%): 34% and 30%
  Population Mitotic Cells (%): 56% and 50%
  Population Normal (%): 94% and 90%
  Population Pyknosed Nuclei (%): 9% and 10%
  Population Tubulin-Different-Phenotype (%): 95% and 94%
  Total Cell Count: 684 and 624
[2]; [8]
  Population Apoptotic (%): 31% and 36%
  Population Fragmented Nuclei (%): 16% and 14%
  Population Healthy Nuclei (%): 80% and 82%
  Population Hoechst High Intensity Objects (%): 16% and 14%
  Population Membrane Permeable-Phenotype (%): 5% and 4%
  Population Mitochondria Different-Phenotype (%): 2%
  Population Mitotic Cells (%): 68% and 63%
  Population Normal (%): 83% and 85%
  Population Pyknosed Nuclei (%): 2% and 3%
  Population Tubulin-Different-Phenotype (%): 42% and 49%
  Total Cell Count: 1341 and 1209
[2]; [9]
  Population Apoptotic (%): 55% and 50%
  Population Fragmented Nuclei (%): 8% and 7%
  Population Healthy Nuclei (%): 84% and 83%
  Population Hoechst High Intensity Objects (%): 10%
  Population Membrane Permeable-Phenotype (%): 8%
  Population Mitochondria Different-Phenotype (%): 15% and 18%
  Population Mitotic Cells (%): 45% and 49%
  Population Normal (%): 89%
  Population Pyknosed Nuclei (%): 6% and 8%
  Population Tubulin-Different-Phenotype (%): 87% and 85%
  Total Cell Count: 1065 and 859
[3]; [4]
  Population Apoptotic (%): 56% and 66%
  Population Healthy Nuclei (%): 86% and 64%
  Population Hoechst High Intensity Objects (%): 0%
  Population Membrane Permeable-Phenotype (%): 3% and 7%
  Population Mitochondria Different-Phenotype (%): 1% and 0%
  Population Mitotic Cells (%): 43% and 33%
  Population Normal (%): 99% and 100%
  Population Pyknosed Nuclei (%): 8% and 7%
  Population Tubulin-Different-Phenotype (%): 64% and 40%
[3]; [5]
  Population Apoptotic (%): 100% and 50%
  Population Healthy Nuclei (%): 61% and 79%
  Population Hoechst High Intensity Objects (%): 0%
  Population Membrane Permeable-Phenotype (%): 19% and 10%
  Population Mitochondria Different-Phenotype (%): 0% and 6%
  Population Normal (%): 100%
  Population Pyknosed Nuclei (%): 9% and 14%
  Population Tubulin-Different-Phenotype (%): 23% and 36%
[3]; [6]
  Population Apoptotic (%): 72% and 66%
  Population Healthy Nuclei (%): 88% and 65%
  Population Hoechst High Intensity Objects (%): 0%
  Population Membrane Permeable-Phenotype (%): 2% and 7%
  Population Mitochondria Different-Phenotype (%): 2% and 0%
  Population Mitotic Cells (%): 27% and 33%
  Population Normal (%): 100%
  Population Pyknosed Nuclei (%): 8% and 6%
  Population Tubulin-Different-Phenotype (%): 65% and 39%
[3]; [7]
  Population Apoptotic (%): 88% and 60%
  Population Healthy Nuclei (%): 59% and 80%
  Population Hoechst High Intensity Objects (%): 0%
  Population Membrane Permeable-Phenotype (%): 20% and 14%
  Population Mitochondria Different-Phenotype (%): 0% and 17%
  Population Normal (%): 100% and 99%
  Population Pyknosed Nuclei (%): 21% and 13%
  Population Tubulin-Different-Phenotype (%): 32% and 46%
[3]; [8]
  Population Apoptotic (%): 70% and 100%
  Population Healthy Nuclei (%): 88% and 65%
  Population Hoechst High Intensity Objects (%): 0%
  Population Membrane Permeable-Phenotype (%): 2% and 5%
  Population Mitochondria Different-Phenotype (%): 3% and 0%
  Population Normal (%): 99% and 100%
  Population Pyknosed Nuclei (%): 7% and 6%
  Population Tubulin-Different-Phenotype (%): 65% and 47%
[3]; [9]
  Population Apoptotic (%): 78% and 92%
  Population Fragmented Nuclei (%): 7% and 17%
  Population Healthy Nuclei (%): 74% and 53%
  Population Hoechst High Intensity Objects (%): 0%
  Population Membrane Permeable-Phenotype (%): 25% and 33%
  Population Mitotic Cells (%): 21% and 7%
  Population Normal (%): 100%
  Population Pyknosed Nuclei (%): 17% and 28%
  Population Tubulin-Different-Phenotype (%): 50% and 45%
